Measurements published in ChEMBL document CHEMBL1155872, “Molecular features of the prazosin molecule required for activation of Transport-P” (Bioorg Med Chem, 2008).

Legend:
Assay type in all cases: cell-based
GT1-1 [1] = experiment: Inhibition of prazosin uptake at transport-P transporter protein in mouse GT1-1 cells at 100 uM relative to desipramine
GT1-1 [2] = experiment: Activation of [3H]prazosin uptake at transport-P transporter protein in mouse GT1-1 cells at 1 uM relative to control
Method in brief: (§1)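 GT1-1 GnRH neurones grown in DMEM/Ham's F-12 (1:1) with 10% FBS, plated on poly-D-lysine/laminin-coated wells and used after 2–4 days in culture. Intact cells washed, then incubated 60 min at 37 °C with tracer [³H]prazosin 2 × 10^-10 M plus test compound. Plates iced, washed at 0 °C, solubilised in SDS/NaOH. Radioactivity counted by scintillation and normalised to protein (BCA). Result given as % activation of tracer uptake.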

GT1-1 [3] = experiment: Activation of [3H]prazosin uptake at transport-P transporter protein in mouse GT1-1 cells at 10 uM relative to control; method in brief: as §1
GT1-1 [4] = experiment: Activation of [3H]prazosin uptake at transport-P transporter protein in mouse GT1-1 cells at 100 uM relative to control; method in brief: as §1
[5] = Inhibition of prazosin uptake at transport-P transporter protein in mouse GT1-1 cells
Method in brief: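 GT1-1 GnRH neurones were grown on poly-D-lysine/laminin and uptake was run on intact cells after 2–4 days. Incubation was 60 min at 37 °C in DMEM/25 mM Hepes/0.5 mM ascorbate, pH 7.4, with [³H]prazosin 2 × 10^-10 M, unlabelled prazosin 10^-6 M and test compound. Cell-associated radioactivity was normalised to protein. IC50 was taken from concentration–response curves, in triplicate, with each experiment done twice.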

IC50 [5] [µM]	SMILES	inhibition (GT1-1 [1]) [%]	Activity (GT1-1 [2]) [%]	Activity (GT1-1 [3]) [%]	Activity (GT1-1 [4]) [%]
	COc1cc2nc(N3CCN(C(C)=O)CC3)nc(N)c2cc1OC	37	0	0	61
	COc1cc2nc(N3CCN(C(=O)c4ccco4)CC3)nc(N)c2cc1OC		127		
0.19	c1cc2c(cc1OCCCCCN1CCCC1)CCCC2				
	COc1cc2nc(N3CCN(C(=O)c4cccs4)CC3)nc(N)c2cc1OC		57	161	
	COc1cc2nc(N3CCN(C(=O)C(F)(F)F)CC3)nc(N)c2cc1OC	31	0	0	26
4.5	COc1cc2nc(N3CCN(C(=O)c4ccco4)CC3)nc(Nc3ccccc3)c2cc1OC	80	0	0	0
	Nc1nc(N2CCN(C(=O)c3ccccc3)CC2)nc2ccccc12	73	0	0	0
	COc1cc2nc(N3CCC(C)CC3)nc(N)c2cc1OC	85	0	13	0
	COc1cc2cnc(N3CCN(C(=O)c4ccco4)CC3)nc2cc1OC	5	0	0	0
	COc1cc2nc(N3CCN(C(=O)C4CCCO4)CC3)nc(N)c2cc1OC (racemic)	41	0	0	38
	COc1cc2nc(N3CCN(C(=O)c4ccccc4)CC3)nc(N)c2cc1OC	63	0	40	47
	Nc1nc(N2CCN(C(=O)c3ccco3)CC2)nc2cc3c(cc12)OCCO3	42	0	74	163
80	CCN(CC)c1nc(N2CCN(C(=O)c3ccco3)CC2)nc2cc(OC)c(OC)cc12	55	0	0	0
81	COc1cc2nc(N3CCN(C(=O)c4ccco4)CC3)nc(N3CCOCC3)c2cc1OC	61	0	0	0
5.4	COc1cc2nc(N3CCN(C(=O)c4ccco4)CC3)nc(NCc3ccccc3)c2cc1OC	69	0	0	0
	CNc1nc(N2CCN(C(=O)c3ccco3)CC2)nc2cc(OC)c(OC)cc12	0	0	55	229
	COc1cc2nc(N3CCN(C(=O)c4ccco4)CC3)nc(NC(C)=O)c2cc1OC	0	0	35	206
	Nc1nc(N2CCN(C(=O)c3ccco3)CC2)nc2ccccc12	64	0	0	22
5.2	COc1cc2nc(N3CCN(c4ccccc4)CC3)nc(N)c2cc1OC	93	0	13	0
	COc1cc2nc(NCc3ccco3)nc(N)c2cc1OC	71	26	43	0
0.46	c1ccc(OCCCN2CCCC2)cc1				
	COc1cc2nc(NCCN3CCCCC3)nc(N)c2cc1OC	52	13	29	37
	COc1cc2nc(N3CCCN(C(=O)c4ccco4)CC3)nc(N)c2cc1OC	82	0	31	0
	COc1cc2nc(N3CCN(C(=O)c4ccco4)CC3)nc(O)c2cc1OC	0	0	0	0
	COc1cc2nc(N3CCN(C(=O)OCc4ccccc4)CC3)nc(N)c2cc1OC	75	0	6	0
